Test results as given in ChEMBL document CHEMBL1152292, “Biarylpyrazolyl oxadiazole as potent, selective, orally bioavailable cannabinoid-1 receptor antagonists for the treatment of obesity” (J Med Chem, 2008).

Columns and labels:
[1] = molecular target: Cannabinoid receptor 1 (Rattus norvegicus, UniProt P20272); test: Displacement of [3H]CP-55940 from CB1 receptor in Sprague-Dawley rat cerebellum by liquid scintillation spectrometry
Outline: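 Cerebella from male rats (200-300 g) homogenized in TME buffer (50 mM Tris-HCl, 1 mM EDTA, 3 mM MgCl2, pH 7.4), centrifuged 48000g 30 min at 4 °C. About 10 µg membrane incubated with radioligand and varied test concentrations in TME plus 0.5% fatty-acid-free BSA, 1 h at 30 °C. Filtered through PEI-soaked GF/B filters. […] IC50 by nonlinear regression, triplicates, three independent experiments.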

[2] = molecular target: Cannabinoid receptor 2 (Homo sapiens, UniProt P34972); test: Displacement of [3H]WIN-55212-2 from human CB2 receptor expressed in CHOK1 cells by liquid scintillation spectrometry; type: cell-based, CHO-K1
Chain of Cannabinoid receptor 2 (P34972 whole entry): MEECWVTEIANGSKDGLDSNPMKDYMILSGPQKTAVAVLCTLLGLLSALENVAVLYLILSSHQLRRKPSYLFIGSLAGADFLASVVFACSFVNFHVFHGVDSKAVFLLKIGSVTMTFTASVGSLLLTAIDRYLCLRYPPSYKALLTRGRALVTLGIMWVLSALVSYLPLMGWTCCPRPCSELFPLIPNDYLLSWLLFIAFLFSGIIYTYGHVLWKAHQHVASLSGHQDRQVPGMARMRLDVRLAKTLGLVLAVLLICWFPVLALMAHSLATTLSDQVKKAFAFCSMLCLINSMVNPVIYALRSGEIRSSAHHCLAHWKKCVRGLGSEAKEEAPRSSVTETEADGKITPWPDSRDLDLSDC
Outline: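 Membranes from CHO K-1 cells transfected with human CB2, prepared as for cerebellum. About 10 µg membrane incubated with radioligand and varied test concentrations in TME buffer plus 0.5% fatty-acid-free BSA, 1 h at 30 °C. Filtered through PEI-soaked GF/B filters. Nonspecific binding defined with 1 µM WIN55,212-2. IC50 by nonlinear regression, triplicates, three independent experiments.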

[3] = Selectivity ratio of IC50 for human CB2 receptor to IC50 for Sprague-Dawley rat CB1 receptor
Outline: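 Ratio of CB2 IC50 to CB1 IC50. Both come from radioligand competition on membranes incubated 1 h at 30 °C in TME/0.5% BSA: rat cerebellar membranes for CB1, human CB2-transfected CHO K-1 membranes for CB2. IC50 by nonlinear regression from three independent triplicate experiments.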

[4] = test system: Mus musculus; test: Reduction in body weight in diet-induced obese C57BL/6J mouse model at 10 mg/kg, po after 14 days; type: functional; design: scale not given: the % may be the effect or the level left
Outline: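 Male C57BL/6J DIO mice over 38 g, singly housed on a 12 h/12 h light/dark cycle with free access to food and water, habituated at least 7 days, tested during the light period. Compound dissolved fresh daily in deionized water with 10% DMSO, given orally at 10 mL/kg daily for 14 days. Vehicle controls n=5, treated groups n=6. Body weight recorded daily.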

Chain of Cannabinoid receptor 1 (P20272 whole entry): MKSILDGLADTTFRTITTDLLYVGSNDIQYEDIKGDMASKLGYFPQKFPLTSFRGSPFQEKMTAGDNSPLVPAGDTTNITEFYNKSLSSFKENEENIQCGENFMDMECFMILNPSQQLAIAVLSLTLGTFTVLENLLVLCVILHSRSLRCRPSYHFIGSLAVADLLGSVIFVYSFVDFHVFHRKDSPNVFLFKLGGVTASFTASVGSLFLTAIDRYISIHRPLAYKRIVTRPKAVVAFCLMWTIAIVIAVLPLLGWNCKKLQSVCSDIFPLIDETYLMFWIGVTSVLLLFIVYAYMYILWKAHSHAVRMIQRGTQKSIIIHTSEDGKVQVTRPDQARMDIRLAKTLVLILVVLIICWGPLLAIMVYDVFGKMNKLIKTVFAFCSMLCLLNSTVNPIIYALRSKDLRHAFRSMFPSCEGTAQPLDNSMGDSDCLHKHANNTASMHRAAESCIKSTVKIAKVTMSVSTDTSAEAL

CC(C)(C)c1nnc(-c2nn(-c3ccc(Cl)cc3Cl)c(-c3ccc(Cl)cc3)c2C2CC2)o1
IC50 [1]: 30.3 nM
IC50 [2]: 3320 nM
Ratio IC50 [3]: 110

CC(C)(C)c1nnc(-c2nn(-c3ccc(Cl)cc3Cl)c(-c3ccc(Cl)cc3)c2CC#N)o1
IC50 [2]: 539 nM
Ratio IC50 [3]: 88

CCC(CC)c1nnc(-c2nn(-c3ccc(Cl)cc3Cl)c(-c3ccc(Cl)cc3)c2C)o1
IC50 [1]: 31.7 nM

Cc1c(-c2nnc(C(C)c3ccccc3)o2)nn(-c2ccc(Cl)cc2Cl)c1-c1ccc(Cl)cc1 (configuration not stated)
IC50 [1]: 10.9 nM

Cc1c(-c2nnc(C(C)(C)C)o2)nn(-c2ccc(Cl)cc2Cl)c1-c1ccc(Cl)cc1
IC50 [1]: 7.59 nM
IC50 [2]: 1410 nM
Ratio IC50 [3]: 186

CCCCC(C)c1nnc(-c2nn(-c3ccc(Cl)cc3Cl)c(-c3ccc(Cl)cc3)c2C)o1 (configuration not stated)
IC50 [1]: 15.1 nM

Cc1ccc(C2(c3nnc(-c4nn(-c5ccc(Cl)cc5Cl)c(-c5ccc(Cl)cc5)c4Cn4cncn4)o3)CC2)cc1
IC50 [1]: 1.09 nM
IC50 [2]: 1240 nM
Ratio IC50 [3]: 1140

CC(C)(C)c1nnc(-c2nn(-c3ccc(Cl)cc3Cl)c(-c3ccc(Cl)cc3)c2Cn2ccnn2)o1
IC50 [2]: 1120 nM
Ratio IC50 [3]: 88

CC(C)(C)c1nnc(-c2nn(-c3ccc(Cl)cc3Cl)c(-c3ccc(Cl)cc3)c2CO)o1
IC50 [1]: 14.6 nM
IC50 [2]: 1810 nM
Ratio IC50 [3]: 124

Clc1ccc(-c2c(Cn3cncn3)c(-c3nnc(C4(c5ccc(Cl)cc5)CC4)o3)nn2-c2ccc(Cl)cc2Cl)cc1
IC50 [2]: 1480 nM
Ratio IC50 [3]: 670

CC1(c2nnc(-c3nn(-c4ccc(Cl)cc4Cl)c(-c4ccc(Br)cc4)c3Cn3cncn3)o2)CC1
IC50 [1]: 2.81 nM
IC50 [2]: 407 nM
Ratio IC50 [3]: 145

CCc1c(-c2nnc(C(C)(C)C)o2)nn(-c2ccc(Cl)cc2Cl)c1-c1ccc(Cl)cc1
IC50 [1]: 6.57 nM
IC50 [2]: 2330 nM
Ratio IC50 [3]: 355

CC(=O)OCc1c(-c2nnc(C(C)(C)C)o2)nn(-c2ccc(Cl)cc2Cl)c1-c1ccc(Cl)cc1
IC50 [2]: 1300 nM
Ratio IC50 [3]: 58

COC(=O)NCc1c(-c2nnc(C(C)(C)C)o2)nn(-c2ccc(Cl)cc2Cl)c1-c1ccc(Cl)cc1
IC50 [2]: 1670 nM
Ratio IC50 [3]: 107

CC(C)(C)c1nnc(-c2nn(-c3ccc(Cl)cc3Cl)c(-c3ccc(Cl)cc3)c2COc2ccccc2)o1
IC50 [2]: 5910 nM
Ratio IC50 [3]: 204

Cc1c(-c2nnc(C(C)(C)c3ccc(Cl)cc3)o2)nn(-c2ccc(Cl)cc2Cl)c1-c1ccc(Cl)cc1
IC50 [1]: 4.78 nM

Cc1c(-c2nnc(C3CCC3)o2)nn(-c2ccc(Cl)cc2Cl)c1-c1ccc(Cl)cc1
IC50 [1]: 13.1 nM

CCCCc1nnc(-c2nn(-c3ccc(Cl)cc3Cl)c(-c3ccc(Cl)cc3)c2C)o1
IC50 [1]: 35 nM

CC(C)c1c(-c2nnc(C(C)(C)C)o2)nn(-c2ccc(Cl)cc2Cl)c1-c1ccc(Cl)cc1
IC50 [1]: 18 nM
IC50 [2]: 2820 nM
Ratio IC50 [3]: 157

Cc1c(-c2nnc(Cc3ccccn3)o2)nn(-c2ccc(Cl)cc2Cl)c1-c1ccc(Cl)cc1
IC50 [1]: 51.9 nM

Cc1c(-c2nnc(-c3ccccc3)o2)nn(-c2ccc(Cl)cc2Cl)c1-c1ccc(Cl)cc1
IC50 [1]: 281 nM

CC(C)(C)c1nnc(-c2nn(-c3ccc(Cl)cc3Cl)c(-c3ccc(Cl)cc3)c2C(C)(C)O)o1
IC50 [2]: 1670 nM
Ratio IC50 [3]: 74

C[C@H](NC(=O)C(C)(C)Oc1ccc(C(F)(F)F)cn1)[C@@H](Cc1ccc(Cl)cc1)c1cccc(C#N)c1 [TARANABANT]
IC50 [1]: 0.86 nM

CCCCC(C)(C)c1nnc(-c2nn(-c3ccc(Cl)cc3Cl)c(-c3ccc(Cl)cc3)c2C)o1
IC50 [1]: 14.7 nM

Clc1ccc(C2(c3nnc(-c4nn(-c5ccc(Cl)cc5Cl)c(-c5ccc(Br)cc5)c4Cn4cncn4)o3)CC2)cc1
IC50 [1]: 0.57 nM
IC50 [2]: 1050 nM
Ratio IC50 [3]: 1840

CC(C)(C)c1nnc(-c2nn(-c3ccc(Cl)cc3Cl)c(-c3ccc(Cl)cc3)c2Cn2ncnn2)o1
IC50 [1]: 3.37 nM
IC50 [2]: 680 nM
Ratio IC50 [3]: 202

CC(C)(C)c1nnc(-c2nn(-c3ccc(Cl)cc3Cl)c(-c3ccc(Cl)cc3)c2Cn2cncn2)o1
IC50 [2]: 804 nM
Ratio IC50 [3]: 341

CC(C)(C)c1nnc(-c2nn(-c3ccc(Cl)cc3Cl)c(-c3ccc(Cl)cc3)c2C(=O)O)o1
IC50 [1]: > 10000 nM

Cc1c(-c2nnc(C(C)C)o2)nn(-c2ccc(Cl)cc2Cl)c1-c1ccc(Cl)cc1
IC50 [1]: 25 nM

CCCCCc1nnc(-c2nn(-c3ccc(Cl)cc3Cl)c(-c3ccc(Cl)cc3)c2C)o1
IC50 [1]: 71.8 nM

Cc1c(-c2nnc(C3(C(F)(F)F)CC3)o2)nn(-c2ccc(Cl)cc2Cl)c1-c1ccc(Cl)cc1
Activity [4]: 22.8%

CC(C)(C)c1nnc(-c2nn(-c3ccc(Cl)cc3Cl)c(-c3ccc(Cl)cc3)c2Cn2ccnc2)o1
IC50 [2]: 376 nM
Ratio IC50 [3]: 20

CC(C)(C)c1nnc(-c2nn(-c3ccc(Cl)cc3Cl)c(-c3ccc(Cl)cc3)c2Cn2cnnn2)o1
IC50 [2]: 736 nM
Ratio IC50 [3]: 96

FC(F)(F)C1(c2nnc(-c3nn(-c4ccc(Cl)cc4Cl)c(-c4ccc(Br)cc4)c3Cn3cncn3)o2)CC1
IC50 [1]: 0.93 nM
IC50 [2]: 948 nM
Ratio IC50 [3]: 1020
Activity [4]: 29.3%

CC(F)c1c(-c2nnc(C(C)(C)C)o2)nn(-c2ccc(Cl)cc2Cl)c1-c1ccc(Cl)cc1 (configuration not stated)
IC50 [2]: 924 nM
Ratio IC50 [3]: 66

Clc1ccc(-c2c(Cn3cncn3)c(-c3nnc(C4(c5ccccc5)CC4)o3)nn2-c2ccc(Cl)cc2Cl)cc1
IC50 [2]: 1130 nM

Clc1ccc(-n2nc(-c3nnc(C4(c5ccccc5)CC4)o3)c(Cn3cncn3)c2-c2ccc(Br)cc2)c(Cl)c1
IC50 [1]: 0.96 nM
IC50 [2]: 242 nM
Ratio IC50 [3]: 252

Cc1c(-c2nnc(C3CCCCCC3)o2)nn(-c2ccc(Cl)cc2Cl)c1-c1ccc(Cl)cc1
IC50 [1]: 26.5 nM

Cc1c(-c2nnc(C(C)(C)c3ccccc3)o2)nn(-c2ccc(Cl)cc2Cl)c1-c1ccc(Cl)cc1
IC50 [1]: 8.42 nM

COC(=O)NC(C)c1c(-c2nnc(C(C)(C)C)o2)nn(-c2ccc(Cl)cc2Cl)c1-c1ccc(Cl)cc1 (configuration not stated)
IC50 [1]: 9 nM
IC50 [2]: > 10000 nM
Ratio IC50 [3]: > 1110

CC(C)(C)c1nnc(-c2nn(-c3ccc(Cl)cc3Cl)c(-c3ccc(Cl)cc3)c2Cn2cccn2)o1
IC50 [2]: 979 nM
Ratio IC50 [3]: 48

CC(C)(C)c1nnc(-c2nn(-c3ccc(Cl)cc3Cl)c(-c3ccc(Cl)cc3)c2CF)o1
IC50 [2]: 1120 nM
Ratio IC50 [3]: 76

CCC(C)(C)c1nnc(-c2nn(-c3ccc(Cl)cc3Cl)c(-c3ccc(Cl)cc3)c2C)o1
IC50 [1]: 10.4 nM

Cc1c(-c2nnc(C3CCCCC3)o2)nn(-c2ccc(Cl)cc2Cl)c1-c1ccc(Cl)cc1
IC50 [1]: 12 nM

CCC(C)c1nnc(-c2nn(-c3ccc(Cl)cc3Cl)c(-c3ccc(Cl)cc3)c2C)o1 (configuration not stated)
IC50 [1]: 10.4 nM

CC(O)c1c(-c2nnc(C(C)(C)C)o2)nn(-c2ccc(Cl)cc2Cl)c1-c1ccc(Cl)cc1 (configuration not stated)
IC50 [2]: 1890 nM
Ratio IC50 [3]: 187

CC(C)(C)c1nnc(-c2nn(-c3ccc(Cl)cc3Cl)c(-c3ccc(Cl)cc3)c2COc2ccccn2)o1
IC50 [2]: 2040 nM
Ratio IC50 [3]: 84

Cc1ccc(C2(c3nnc(-c4nn(-c5ccc(Cl)cc5Cl)c(-c5ccc(Br)cc5)c4Cn4cncn4)o3)CC2)cc1
IC50 [1]: 1.34 nM
IC50 [2]: 579 nM
Ratio IC50 [3]: 432

FC(F)(F)C1(c2nnc(-c3nn(-c4ccc(Cl)cc4Cl)c(-c4ccc(Cl)cc4)c3Cn3cncn3)o2)CC1
IC50 [1]: 1.51 nM
IC50 [2]: 1750 nM
Ratio IC50 [3]: 1160
Activity [4]: 29.5%

COCc1c(-c2nnc(C(C)(C)C)o2)nn(-c2ccc(Cl)cc2Cl)c1-c1ccc(Cl)cc1
IC50 [2]: 375 nM
Ratio IC50 [3]: 24

C=C(C)c1c(-c2nnc(C(C)(C)C)o2)nn(-c2ccc(Cl)cc2Cl)c1-c1ccc(Cl)cc1
IC50 [2]: 1730 nM
Ratio IC50 [3]: 358

Cc1c(-c2nnc(Cc3ccccc3)o2)nn(-c2ccc(Cl)cc2Cl)c1-c1ccc(Cl)cc1
IC50 [1]: 19.2 nM

CCCc1c(-c2nnc(C(C)(C)C)o2)nn(-c2ccc(Cl)cc2Cl)c1-c1ccc(Cl)cc1
IC50 [1]: 33.5 nM
IC50 [2]: > 10000 nM
Ratio IC50 [3]: > 299

C=Cc1c(-c2nnc(C(C)(C)C)o2)nn(-c2ccc(Cl)cc2Cl)c1-c1ccc(Cl)cc1
IC50 [2]: 1050 nM
Ratio IC50 [3]: 62

CC(=O)SCc1c(-c2nnc(C(C)(C)C)o2)nn(-c2ccc(Cl)cc2Cl)c1-c1ccc(Cl)cc1
IC50 [2]: 1480 nM
Ratio IC50 [3]: 71

CC(C)(C)c1nnc(-c2nn(-c3ccc(Cl)cc3Cl)c(-c3ccc(Br)cc3)c2Cn2cncn2)o1
IC50 [2]: 513 nM
Ratio IC50 [3]: 187

CC1(c2nnc(-c3nn(-c4ccc(Cl)cc4Cl)c(-c4ccc(Cl)cc4)c3Cn3cncn3)o2)CC1
IC50 [1]: 1.98 nM
IC50 [2]: 954 nM
Ratio IC50 [3]: 482

CCCc1nnc(-c2nn(-c3ccc(Cl)cc3Cl)c(-c3ccc(Cl)cc3)c2C)o1
IC50 [1]: 160 nM
